Assay results taken from ChEMBL document CHEMBL2311350, “Discovery of a novel phenylethyl benzamide glucokinase activator for the treatment of type 2 diabetes mellitus” (Bioorg Med Chem Lett, 2013).
Calls of active or inactive are those of the source. No cut-off for these calls is given here.

Assays:
[1] = target: T1, Hexokinase-4 (Homo sapiens) (UniProt P35557); experiment: Induction of human pancreatic glucokinase activity assessed as half maximal saturation concentration of glucose at 5 mM glucose concentration
T1 sequence (whole entry): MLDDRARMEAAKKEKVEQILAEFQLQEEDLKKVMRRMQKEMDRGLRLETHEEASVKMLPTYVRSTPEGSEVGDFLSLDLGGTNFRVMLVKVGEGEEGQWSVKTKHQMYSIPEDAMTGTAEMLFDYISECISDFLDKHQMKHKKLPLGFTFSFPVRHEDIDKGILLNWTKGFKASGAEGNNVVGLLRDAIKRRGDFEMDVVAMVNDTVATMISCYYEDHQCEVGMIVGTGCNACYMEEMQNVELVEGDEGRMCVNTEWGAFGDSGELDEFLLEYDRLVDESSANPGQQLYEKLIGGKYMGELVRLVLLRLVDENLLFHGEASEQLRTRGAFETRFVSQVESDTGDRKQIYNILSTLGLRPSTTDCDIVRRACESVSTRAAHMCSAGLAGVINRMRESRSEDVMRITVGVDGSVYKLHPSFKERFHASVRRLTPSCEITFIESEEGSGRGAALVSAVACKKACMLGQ
Procedure, shortened: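 Enzymatic assay with purified recombinant human pancreatic or liver glucokinase, read as fold increase in activity at 5.0 mM glucose. EC50 is the mean of at least duplicate runs. For the pancreatic enzyme, glucose S0.5 and Vmax were also determined.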

Mus musculus [2] = species: Mus musculus; experiment: Increase in oral glucose tolerance in C57BL/J mouse; assay type: functional, organism-based
Procedure, shortened: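 C57BL/J6 mice given oral dosing followed by an oral glucose tolerance test. Plasma glucose was tracked over time and glucose AUC reduction calculated. Several doses were tested, including 50 and 150 mg/kg. Hypoglycemia risk was judged from the glucose profiles.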

Mus musculus [3] = species: Mus musculus; experiment: Antidiabetic activity in ob/ob mouse assessed as reduction in blood glucose level measured after subchronic treatment; assay type: functional, organism-based
Procedure, shortened: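 ob/ob mice dosed orally and repeatedly in a subchronic study. Blood glucose, serum lipids and body weight were monitored.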

MIN6 = experiment: Induction of insulin secretion in mouse MIN6 cells; assay type: functional, cell-based
Procedure, shortened: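 Glucose-dependent insulin secretion measured in the mouse pancreatic beta-cell line MIN-6 across glucose levels.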

Mus musculus [4] = species: Mus musculus; experiment: Antidiabetic activity in ob/ob mouse assessed as reduction in basal glucose level measured after acute treatment; assay type: functional, organism-based
Procedure, shortened: (§1)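 Basal blood glucose change followed after acute oral dosing in non-diabetic C57BL/J6 or diabetic ob/ob mice.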

[5] = target: T2, Hexokinase-2 (Homo sapiens) (UniProt P52789); experiment: Induction of hexokinase 2 (unknown origin)
T2 sequence (whole entry): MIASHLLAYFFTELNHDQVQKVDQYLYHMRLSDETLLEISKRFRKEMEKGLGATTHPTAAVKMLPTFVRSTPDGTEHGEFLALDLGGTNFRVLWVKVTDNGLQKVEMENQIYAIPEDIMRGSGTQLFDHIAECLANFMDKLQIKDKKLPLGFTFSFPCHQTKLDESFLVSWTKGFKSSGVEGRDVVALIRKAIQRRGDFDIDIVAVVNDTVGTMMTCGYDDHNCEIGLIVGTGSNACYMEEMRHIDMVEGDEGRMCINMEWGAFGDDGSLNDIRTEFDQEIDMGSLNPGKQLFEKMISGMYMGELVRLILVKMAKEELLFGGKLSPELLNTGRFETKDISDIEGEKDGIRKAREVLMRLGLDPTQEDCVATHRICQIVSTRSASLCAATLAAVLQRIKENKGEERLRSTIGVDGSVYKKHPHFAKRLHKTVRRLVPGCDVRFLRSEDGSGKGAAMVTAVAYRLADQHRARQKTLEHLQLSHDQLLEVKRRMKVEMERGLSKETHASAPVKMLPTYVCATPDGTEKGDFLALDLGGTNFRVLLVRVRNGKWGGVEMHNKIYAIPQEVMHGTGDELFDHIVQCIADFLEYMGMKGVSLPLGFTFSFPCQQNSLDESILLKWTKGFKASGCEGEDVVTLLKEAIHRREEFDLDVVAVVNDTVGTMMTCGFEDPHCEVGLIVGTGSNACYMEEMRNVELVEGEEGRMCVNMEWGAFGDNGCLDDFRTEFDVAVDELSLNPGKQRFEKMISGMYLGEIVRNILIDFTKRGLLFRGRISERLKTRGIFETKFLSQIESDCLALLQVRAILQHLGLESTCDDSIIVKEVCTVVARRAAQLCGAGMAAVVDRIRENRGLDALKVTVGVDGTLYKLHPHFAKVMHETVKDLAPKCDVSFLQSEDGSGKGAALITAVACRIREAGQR
Procedure, shortened: (§2)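 Selectivity tested in enzymatic hexokinase 1 and hexokinase 2 activity assays.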

Mus musculus [6] = species: Mus musculus; experiment: Antidiabetic activity in C57BL/J mouse assessed as reduction in basal glucose level measured after acute treatment; assay type: functional, organism-based; procedure, shortened: as §1
[7] = target: T3, Hexokinase-1 (Homo sapiens) (UniProt P19367); experiment: Induction of hexokinase 1 (unknown origin); procedure, shortened: as §2
T3 sequence (whole entry): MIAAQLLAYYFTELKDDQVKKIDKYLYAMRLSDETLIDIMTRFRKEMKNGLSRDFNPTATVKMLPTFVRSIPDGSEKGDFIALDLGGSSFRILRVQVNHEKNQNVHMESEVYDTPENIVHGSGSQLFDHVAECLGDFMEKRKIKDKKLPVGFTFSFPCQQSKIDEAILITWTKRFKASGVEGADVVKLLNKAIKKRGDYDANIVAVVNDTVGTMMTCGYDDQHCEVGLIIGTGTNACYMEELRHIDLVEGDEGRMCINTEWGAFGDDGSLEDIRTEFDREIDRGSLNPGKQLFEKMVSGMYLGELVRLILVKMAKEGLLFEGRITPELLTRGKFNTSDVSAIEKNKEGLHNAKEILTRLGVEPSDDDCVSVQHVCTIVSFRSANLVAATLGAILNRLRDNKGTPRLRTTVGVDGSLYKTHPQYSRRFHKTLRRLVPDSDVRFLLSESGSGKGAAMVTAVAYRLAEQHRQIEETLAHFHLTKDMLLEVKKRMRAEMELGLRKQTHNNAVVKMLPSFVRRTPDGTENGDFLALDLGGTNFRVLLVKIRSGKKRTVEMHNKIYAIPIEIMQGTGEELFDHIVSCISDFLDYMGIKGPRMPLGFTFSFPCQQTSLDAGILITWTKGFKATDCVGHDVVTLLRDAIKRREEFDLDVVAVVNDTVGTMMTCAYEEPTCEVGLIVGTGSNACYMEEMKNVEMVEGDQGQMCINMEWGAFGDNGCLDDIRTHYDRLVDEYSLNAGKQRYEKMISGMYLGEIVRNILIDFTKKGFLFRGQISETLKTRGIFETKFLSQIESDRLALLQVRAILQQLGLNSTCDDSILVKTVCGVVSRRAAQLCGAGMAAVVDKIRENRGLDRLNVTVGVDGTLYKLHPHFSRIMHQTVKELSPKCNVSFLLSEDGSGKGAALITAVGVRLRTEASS

Activity [1]: Active | Activity [5]: inactive | Activity [7]: inactive
SMILES: COC[C@H](C)Oc1cc(CCc2c(F)cccc2F)cc(C(=O)Nc2ccc(C(=O)O)cn2)c1
Activity (Mus musculus [2]): Dose-dependent effect | Activity (Mus musculus [3]): Active | Activity (MIN6): Dose-dependent effect | Activity (Mus musculus [4]): Active | Activity (Mus musculus [6]): Active
